PLC-gamma1 inh: inhibitors of human phospholipase C gamma1 | inhibition, % at 12.2 µM | 370,000 compounds, 0.84% hits | purified PLC-gamma1, fluorogenic substrate, fluorescence | P19174; in the data active = inhibition above about 9.5%
PLCb3 inh: blocks human PLC-beta3 enzyme activity. Q01970. Purified PLC-beta3, fluorogenic substrate, fluorescence. inhibition, % at 12.2 µM. 370,000 compounds, 0.18% hits; in the data active = inhibition above about 11%;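 note: 0% = median of compound wells on plate and 100% = full blocker control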
NRP1-CendR mod: alters CendR peptide binding to human NRP-1 | O14786 | FAM-RPARPAR peptide binding to NRP-1, fluorescence polarization | inhibition, % at 25 µM | 360,000 compounds, 0.85% hits;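 active = inhibition or corrected inhibition above about 18%, plus a signal ratio from 0.5 to 1.5, limit read from the data, passing the limit was not always enough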
Tn6 DDE FP: inhibitors of Tn6 peptide binding to human fibrin DD(E); P02675; Fibrin DD(E) TRITC-Tn6 fluorescence polarization displacement; inhibition, % at 8.3 µM; 370,000 compounds, 0.21% hits; AID 720509;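 active = inhibition above a per-campaign cutoff: mean of compounds within control limits plus 3 SD, cut at about 15% in these data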;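 note: 0% = median of all compound wells on the plate and 100% = blocking peptide control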
Target sequence (P02675 whole entry, looked up): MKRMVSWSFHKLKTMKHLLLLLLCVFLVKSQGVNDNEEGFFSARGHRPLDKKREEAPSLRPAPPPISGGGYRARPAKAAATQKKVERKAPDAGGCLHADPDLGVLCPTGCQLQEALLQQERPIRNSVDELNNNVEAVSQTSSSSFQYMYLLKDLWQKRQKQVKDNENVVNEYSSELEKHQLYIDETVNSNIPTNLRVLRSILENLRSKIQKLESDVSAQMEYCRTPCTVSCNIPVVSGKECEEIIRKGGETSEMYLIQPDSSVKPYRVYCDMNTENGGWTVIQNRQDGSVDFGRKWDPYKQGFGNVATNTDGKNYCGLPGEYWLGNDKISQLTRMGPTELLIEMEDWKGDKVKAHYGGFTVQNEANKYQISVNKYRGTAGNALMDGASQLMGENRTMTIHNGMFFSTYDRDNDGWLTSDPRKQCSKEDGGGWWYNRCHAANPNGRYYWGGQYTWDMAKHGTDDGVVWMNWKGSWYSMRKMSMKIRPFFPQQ
proKLK7 act: proKLK7 (human) activation, primary screen; 370,000 compounds, 0.9% hits; purified proKLK7, EDANS-DABCYL substrate fluorescence; 100% is mature enzyme control, 0% vehicle; AID 652039; P49862; activation, % at 7 µM;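 active = activation above the mean of all tested compounds plus 3 SD, computed per campaign excluding outliers beyond control limits, cut at about 13% in these data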
DDE Tn7 FP inh: inhibitors of Tn7 peptide binding to human fibrin DD(E); P02675; FP displacement of FITC-Tn7 peptide from fibrin DD(E); 0% = median of compound wells per plate; inhibition, % at 8.3 µM; 370,000 compounds, 0.13% hits; AID 720508;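 active = inhibition above the mean of compounds falling within the control limits plus 3 SD of them, cut at about 14% in these data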;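 note: 0% = plate median of compound wells and 100% = 10 µM Aha-Tn7 peptide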
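assay system = human clot-derived fibrin DD(E) complex | quantity = Fibrin-DD(E) at 2 µM final | timing = 10 min preincubation, 3 h with tracer, room temperature | signal = fluorescence polarization | measure = percent inhibition | benchmarks = high control wells with 10 µM unlabelled Aha-Tn7 peptide (full inhibition) | replicates = singlicate testing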
KLK7 act conf: proKLK7 activation, confirmation; shares compounds with proKLK7 act; purified proKLK7, EDANS-DABCYL substrate fluorescence; scaled: vehicle 0, mature enzyme 100; activation, % at 7 µM; 3,200 compounds, 68% hits; AID 686949;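 active = activation, as change over the incubation, above the mean of all tested compounds plus 3 SD, cut at about 13% in these data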
EDANS-DABCYL int: fluorescence interference counter-screen for KLK7 activators | shares compounds with proKLK7 act | EDANS-DABCYL substrate fluorescence interference, no enzyme, 4 h; solvent 0%, active enzyme control 100% | activation, % at 7 µM | 3,200 compounds, 80% hits | AID 686952;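 active = activation above the all-compound mean plus 3 SD, ignoring values outside control-based bounds, cut at about 4.8% in these data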;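 note: value is the 4 h activation minus the activation read at time zero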
K7 EDANS ctr: counter-screen for kallikrein-7 activators: EDANS-DABCYL interference, dose response; EDANS-DABCYL peptide fluorescence interference, no enzyme; EC50, µM; 250 compounds, 20% hits; AID 720493; shares compounds with proKLK7 act;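 active = compounds that raise the fluorescence signal in this interference counterscreen, with EC50 at or below 10 µM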;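 note: intact quenched peptide substrate alone read at 355 nm excitation and 520 nm emission; signal is fluorescence gain from T0 to T4 after four hours at room temperature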
Starred values were filed as active, the others as inactive; i = inactive; / = no result shown. Only some compounds are listed: those with a hit (about 3% of all), similar ones and a draw of the others.

SMILES	PLC-gamma1 inh	PLCb3 inh	NRP1-CendR mod	Tn6 DDE FP	proKLK7 act	DDE Tn7 FP inh	KLK7 act conf	EDANS-DABCYL int	others
CCc1cc2c(=O)c(-c3nc4ccccc4n3C)c(C)oc2cc1OC(C)=O	-102.4	-133.3	1.9	-5.8	38.1*	-4.7	69.2*	65.9*
O=c1oc2ccc3ccccc3c2cc1-c1nc2ccccc2o1	i	i	-12.1	-4.6	-52.6	-1.0	/	/
CC(=O)Nc1ccc(Nc2nc(C)c([N+](=O)[O-])c(N(C)c3ccccc3)n2)cc1	2.5	-5.0	3.5	7.4	0.0	-1.9	/	/
N#Cc1cnn2c3c(cnc12)C(=O)N1CCc2ccccc2C1C3 (stereo unspecified)	-33.5	-37.3	8.2	1.1	76.6*	-3.9	-181.5	-138.0
CN1CCN(CCCNC(=O)c2ccc3c(c2)N(Cc2ccccc2)CCS3)CC1	-369.5	-438.2	3.2	-5.2	14.9*	-2.4	-34.6	-37.5
Cc1nc2ccc(NC(=O)N3CCCCC3)cc2nc1C	i	i	-3.7	-1.4	34.9*	5.9	68.7*	56.9*	K7 EDANS ctr=>69.5
Cc1ccccc1-c1ccc2c(c1)[C@@H]1C[C@H](N(C)C(=O)c3ccco3)[C@H]([C@H](C)O)CN1CC2	-76.1	-90.3	/	-0.2	2.6	-3.6	/	/
Cc1nc2ccc(C(=O)N3CCN(C(=O)C(Cl)Cl)CC3)cc2n1C1CCCC1	-0.5	-0.4	/	-2.4	-0.2	1.1	/	/
O=[N+]([O-])c1cccc(CN2[C@@H](Cc3ccccc3)COCCS2(=O)=O)c1	1.8	1.0	12.3	5.0	0.2	7.7	/	/
CCOC(=O)Cn1c(=NC(=O)C2COc3ccccc3O2)sc2cc(S(N)(=O)=O)ccc21 (stereo unspecified)	-12.3	-13.0	-1.1	-2.9	-1.0	2.0	/	/
O=S(=O)(Nc1ccc(-c2cn3cccnc3n2)cc1)c1ccccc1	i	i	6.8	-1.4	64.8*	3.8	22.2*	22.4*
CC(C)n1nnnc1C1(C)CCCCC(=O)N1Cc1cccc(C(F)(F)F)c1 (stereo unspecified)	2.3	3.7	/	8.6	-0.8	-5.2	/	/
Cc1cc(C)c2c(n1)nn1c(NCCN3CCOCC3)cc(C)nc21	i	i	0.0	-4.2	33.4*	-2.9	40.3*	31.9*	K7 EDANS ctr=>69.5
O=C(OC12CCCN(C1)/C(=C/c1ccc(Cl)cc1)C2)c1ccc(Cl)cc1 (stereo unspecified)	0.1	0.8	/	0.6	-0.2	-5.2	/	/
CCOC(=O)c1c(-c2ccc(OC)cc2)nc2nonc2c1N	-10.9	-16.2	-8.2	-4.5	-0.5	-5.8	/	/
Brc1ccc(CSc2nnc(SCc3ccccc3)s2)cc1	-0.1	0.8	/	1.4	0.9	-1.4	/	/
COc1cccc(CNC(=S)Nc2ccc3c(c2)c(=O)n(C)n3Cc2csc(C)n2)c1	-499.3	i	-22.3	-9.0	15.2*	-5.2	-1.6	1.6
COc1ccc(C#Cc2c(-c3ccccc3OC)oc3ccccc23)cc1	-2.1	-28.8	/	-5.2	-0.7	-3.5	/	/
CC(C)CN1C(=O)C[C@@]2(C(=O)N(C)c3ccc(NS(=O)(=O)C4CC4)cc32)C1c1ccccc1 (stereo partly specified)	-0.7	0.6	/	-0.5	0.2	-0.8	/	/
COCCCNC(=O)c1cc2cc3cc(OC)ccc3nc2o1	-476.3	i	10.7	-2.1	22.8*	-7.4	23.4*	28.5*
Cc1ccc(C)c(NC(=S)NCCCN2CCOCC2)c1	1.7	-1.7	-5.3	-5.1	0.4	-9.8	/	/
CCN1CCN(C(CNS(=O)(=O)c2ccc(Br)cc2)c2cccnc2)CC1 (stereo unspecified)	-2.0	-9.4	8.8	2.2	-0.2	-0.3	/	/
CCOc1cc2c(C#N)c(N3CCNCC3)nc(N)c2c(N)n1	i	i	2.2	-2.5	68.9*	-5.5	67.3*	64.1*
COC(=O)[C@]12C[C@H](CC(=O)NCc3ccccc3)C(=O)N(Cc3cccc4ccccc34)C1=C[C@H](C1CCCC1)O[C@@H]2C	6.9	2.2	/	-2.5	1.1	-6.7	/	/
Cc1ccc(C23OCCN2CCn2nc4ccccc4c23)cc1 (stereo unspecified)	-380.7	i	-1.1	-11.2	43.9*	1.0	1.9	2.3
SMILES	PLC-gamma1 inh	PLCb3 inh	NRP1-CendR mod	Tn6 DDE FP	proKLK7 act	DDE Tn7 FP inh	KLK7 act conf	EDANS-DABCYL int	others
C[C@H](O)[C@@H]1CN2CCc3c([nH]c4c(-c5ccc6c(c5)OCO6)cccc34)[C@@H]2C[C@@H]1N(C)C(=O)Nc1ccccc1	-2.5	-4.2	/	0.3	0.6	-5.0	/	/
CC(C)NC(=O)c1c(CSc2ccc(Cl)cc2)noc1C(=O)NCc1ccccc1	1.9	-6.5	13.1	-4.7	0.8	7.0	/	/
C[C@@H]1/C=C/CC(=O)N[C@H](c2ccc3ccccc3c2)[C@H](C)/C=C/CC(=O)N[C@@H]1c1ccc2ccccc2c1	-6.3	-8.9	/	4.8	-0.2	0.5	/	/
CC(C)CNC(=O)OCc1cn(Cc2ccc(F)c(F)c2)nn1	3.3	-0.8	/	2.6	-0.8	-2.1	/	/
COC(=O)c1scc2c(=O)cc(C(F)(F)F)[nH]c12	i	i	1.5	-3.7	59.5*	3.4	76.1*	82.8*
CCCCOc1ccc(N2C(=O)CC(N(O)c3ccccc3)C2=O)cc1 (stereo unspecified)	2.1	-2.9	3.2	1.6	32.9*	-4.5	35.7*	33.3*
CCOc1cc(/C=N/NC(=O)C(=O)N/N=C/c2ccc(O)c(OCC)c2)ccc1O	-13.6	-25.2	-7.0	3.2	15.9*	-1.7	-21.5	-8.3
CCN(CC)C(=O)COC(=O)c1cc(-c2ccco2)nc2ccccc12	i	i	-8.2	-0.6	74.1*	-3.1	20.3*	17.2*	K7 EDANS ctr=i
O=C(CSc1nc2ccccc2nc1N1CCCCC1)NCc1ccc(Cl)cc1Cl	-0.9	-0.5	/	3.1	0.1	-3.3	/	/
O=S(=O)(N[C@@H]1CCCC[C@H]1N1CCOCC1)c1ccc(Cl)cc1	2.4	1.6	/	6.6	/	-0.8	/	/
COc1ccc(/C=N/Nc2snc(SC)c2C#N)cc1OC	-59.0	-82.3	-19.6	-10.2	16.2*	-3.5	-13.6	-10.2
O=C(CC(SCCO)c1ccc2c(c1)OCO2)c1cccs1 (stereo unspecified)	-34.1	-32.8	2.7	0.8	14.0*	-5.2	26.2*	26.7*
Cc1ccc(-c2cc(C(F)(F)F)c(C#N)c(=O)[nH]2)cc1	-87.1	-118.5	-10.4	5.0	8.1	-0.8	/	/
CNc1cncc(-c2ccc(F)c(F)c2)n1	i	i	14.5	0.0	36.9*	-6.4	15.5*	25.4*

Assay outcomes (PubChem BioAssay)
